This note sets out measurements from ChEMBL document CHEMBL1144610, “High-affinity carbamate analogues of morphinan at opioid receptors” (Bioorg Med Chem Lett, 2007).

The target in assay [1] is T1, Kappa-type opioid receptor (Homo sapiens, UniProt P41145). Briefly: Agonist activity at huma kappa opioid receptor expressed in CHO cells assessed as […] of [35S]GTP-gamma-S binding. The format is functional, cell-based. In general terms: GTPγS resists hydrolysis and so accumulates on activated G proteins.
Assay [2] has as its target T2, Mu-type opioid receptor (Homo sapiens, UniProt P35372). Nature of the assay: Agonist activity at human mu opioid receptor expressed in CHO cells assessed as maximal stimulation of [35S]GTP-gamma-S binding. The assay is classed as functional, cell-based.
The target of assay [3] is T1, Kappa-type opioid receptor. Nature of the assay: Displacement of [3H]U-69593 from human kappa opioid receptors expressed in CHO cell membrane. A general note: Loss of bound radioactivity is the signal in a displacement assay; it reports binding, not function.
In assay [4] the target is T1, Kappa-type opioid receptor. Nature of the assay: Agonist activity at human opioid kappa receptor expressed in CHO cells assessed as maximal stimulation of [35S]GTP-gamma-S binding relative to control. The assay is classed as functional, cell-based. The procedure, abridged: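 CHO cell membranes stably expressing only the human κ opioid receptor were incubated with varying concentrations of each compound. Stimulation of [35S]GTPγS binding was measured, and maximal stimulation was taken as Emax.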

The target of assay [5] is Delta-type opioid receptor (Homo sapiens, UniProt P41143). Briefly: Displacement of [3H]naltrindole from human delta opioid receptors expressed in CHO cell membrane.
For assay [6], the target named is Opioid receptors; delta & kappa (Homo sapiens) (UniProt P41145+P41143). Nature of the assay: Selectivity for kappa opioid receptor over delta opioid receptor. The assay is classed as protein assay.
The target in assay [7] is T2, Mu-type opioid receptor. Nature of the assay: Displacement of [3H]DAMGO from human mu opioid receptors expressed in CHO cell membrane.
Assay [8] has as its target Opioid receptors; mu & kappa (Homo sapiens) (UniProt P41145+P35372). Briefly: Selectivity for kappa opioid receptor over mu opioid receptor expressed in CHO cells. The assay is classed as cell-based.
Assay [9] can be described thus: Displacement of [3H]naltrindole from human delta opioid receptors expressed in CHO cell membrane.
Assay [10] deals with T2, Mu-type opioid receptor. Briefly: Antagonist activity at human mu opioid receptor expressed in CHO cells assessed as DAMGO-stimulated [35S]GTP-gamma-S binding. The format is functional, cell-based.

What is called EC50 is the concentration giving half of the maximal effect. In general, Emax refers to the greatest response seen or fitted, relative to the assay's reference. Usually Ki stands for a dissociation constant, usually derived from enzyme kinetics or from competition with a known ligand. For orientation: IC50 means the concentration at which inhibition is half-maximal.

Activity calls are given as the source filed them. The calls are words filed in the database; no cut-off is given here.

Chain of Opioid receptors; mu & kappa (Homo sapiens) (P35372 whole entry, looked up): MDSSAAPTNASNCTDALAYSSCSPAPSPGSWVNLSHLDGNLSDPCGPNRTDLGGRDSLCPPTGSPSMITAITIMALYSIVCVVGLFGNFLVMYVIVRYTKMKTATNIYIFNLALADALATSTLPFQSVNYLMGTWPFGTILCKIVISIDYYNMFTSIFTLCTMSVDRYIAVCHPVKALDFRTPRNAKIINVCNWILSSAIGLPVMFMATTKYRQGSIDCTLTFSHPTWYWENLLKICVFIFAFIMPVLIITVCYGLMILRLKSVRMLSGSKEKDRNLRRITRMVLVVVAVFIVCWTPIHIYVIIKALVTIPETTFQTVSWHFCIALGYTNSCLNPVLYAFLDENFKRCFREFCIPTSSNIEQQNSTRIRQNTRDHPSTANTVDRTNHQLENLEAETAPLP
Chain of Opioid receptors; mu & kappa (Homo sapiens) (P41145 whole entry, looked up): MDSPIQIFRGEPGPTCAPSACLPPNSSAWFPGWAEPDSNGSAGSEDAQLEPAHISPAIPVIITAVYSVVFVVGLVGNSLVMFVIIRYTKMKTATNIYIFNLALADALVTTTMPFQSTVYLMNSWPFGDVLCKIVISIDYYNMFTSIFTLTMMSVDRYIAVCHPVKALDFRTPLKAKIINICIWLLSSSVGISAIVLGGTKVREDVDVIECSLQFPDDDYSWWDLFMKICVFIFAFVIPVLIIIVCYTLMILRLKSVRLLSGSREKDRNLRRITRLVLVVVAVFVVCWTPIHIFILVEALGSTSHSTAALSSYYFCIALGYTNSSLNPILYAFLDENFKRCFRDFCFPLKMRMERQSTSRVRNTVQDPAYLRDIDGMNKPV
T2 sequence (P35372 whole entry): as the sequence (P35372 whole entry, looked up) above
T1 sequence (P41145 whole entry): as the sequence (P41145 whole entry, looked up) above
Chain of Delta-type opioid receptor (P41143 whole entry): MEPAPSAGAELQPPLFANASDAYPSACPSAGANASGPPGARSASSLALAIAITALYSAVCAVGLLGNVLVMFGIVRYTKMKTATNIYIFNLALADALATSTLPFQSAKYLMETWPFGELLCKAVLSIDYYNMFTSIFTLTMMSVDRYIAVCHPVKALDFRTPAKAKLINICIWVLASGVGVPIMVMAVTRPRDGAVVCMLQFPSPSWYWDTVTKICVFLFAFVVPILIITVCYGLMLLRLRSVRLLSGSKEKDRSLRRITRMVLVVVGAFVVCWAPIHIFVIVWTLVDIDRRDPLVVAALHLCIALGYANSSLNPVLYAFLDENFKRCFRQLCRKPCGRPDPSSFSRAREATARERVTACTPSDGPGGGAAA
Chain of Opioid receptors; delta & kappa (Homo sapiens) (P41143 whole entry, looked up): as the sequence (P41143 whole entry) above
Chain of Opioid receptors; delta & kappa (Homo sapiens) (P41145 whole entry, looked up): as the sequence (P41145 whole entry, looked up) above

On to `CNC(=O)Oc1ccc2c(c1)C13CCCCC1C(C2)N(CC1CCC1)CC3` (single isomer, unassigned; (-)), for which the EC50 stood at 9.6 nM in [1] and 11 nM at Mu-type opioid receptor [2]. Also, the results for the Emax (on Mu-type opioid receptor [2]; in assay [4]) were 60% and 88%, respectively. Further, the inhibition constant (Ki) in assay [3] amounted to 0.81 nM; in assay [5], 30 nM; on Mu-type opioid receptor [7], 1.2 nM. For the same molecule, the figures for the Ratio Ki in [6] and in assay [8] were 37 and 1.5, respectively.
As for `CNC(=O)Oc1ccc2c(c1)C13CCCCC1C(C2)N(C)CC3` (stereo not given), the concentration giving a half-maximal response (EC50) in assay [1] is 29 nM; on Mu-type opioid receptor [2], 50 nM. Further, the maximum response (Emax) at Mu-type opioid receptor [2] is 71%; in [4], 96%. Also, the inhibition constant (Ki) in assay [3] is 3.3 nM; in [5], 53 nM; at Mu-type opioid receptor [7], 1.4 nM. In addition, the Ratio Ki in [6] came out at 16; in assay [8] it was 0.4.
In turn, `Oc1ccc2c(c1)[C@@]13CCCC[C@H]1[C@@H](C2)N(CC1CCC1)CC3` [BUTORPHAN] came in with a Ki in assay [9] of 5.9 nM.
For `CNC(=O)Oc1ccc2c(c1)C13CCCCC1C(C2)N(CC1CC1)CC3` (single isomer, unassigned; (-)), the results for the EC50 (in [1]; at Mu-type opioid receptor [2]) were 16 nM and 14 nM, respectively. Further, the maximal effect (Emax) at Mu-type opioid receptor [2] is 44%; in [4], 78%. The Ki in [3] amounted to 3.4 nM; in assay [5], 42 nM; at Mu-type opioid receptor [7], 5.3 nM. Also, the Ratio Ki in [6] was 12; in assay [8] it was 1.6.
As for `O=C(Nc1ccccc1)Oc1ccc2c(c1)C13CCCCC1C(C2)N(CC1CCC1)CC3` (single isomer, unassigned; (-)), the values for the EC50 (in assay [1]; at Mu-type opioid receptor [2]) were 2.2 nM and 1.3 nM, respectively. The IC50 at Mu-type opioid receptor [10] amounted to 22 nM. For the same molecule, at Mu-type opioid receptor [10], the Imax turned out to be 37%. The maximum response (Emax) on Mu-type opioid receptor [2] turned out to be 80%; in assay [4] it was 74%. For the same molecule, the Ki came out at 0.051 nM in assay [3], 3.9 nM in assay [5] and 0.12 nM on Mu-type opioid receptor [7]. The Ratio Ki in assay [6] amounted to 76; in assay [8], 2.
As to `CCNC(=O)Oc1ccc2c(c1)C13CCCCC1C(C2)N(C)CC3` (stereo not given), the Ki was determined as 36 nM in assay [3], 78 nM in assay [5] and 4.8 nM at Mu-type opioid receptor [7]. The Ratio Ki in assay [6] is 2; in assay [8], 0.1.
Take `O=C(Nc1ccccc1)Oc1ccc2c(c1)C13CCCCC1C(C2)N(CC1CC1)CC3` (stereo not given): the concentration for a half-maximal effect (EC50) in assay [1] was determined as 0.38 nM; on Mu-type opioid receptor [2], 0.44 nM. Also, the IC50 on Mu-type opioid receptor [10] stood at 6.4 nM. Also, the Imax on Mu-type opioid receptor [10] turned out to be 70%. In addition, the maximum response (Emax) worked out at 39% on Mu-type opioid receptor [2] and 120% in assay [4]. Also, the Ki amounted to 0.046 nM in [3], 1.6 nM in assay [5] and 0.11 nM on Mu-type opioid receptor [7]. Further, the Ratio Ki in [6] came to 35; in assay [8], 2.4.
On to `CCNC(=O)Oc1ccc2c(c1)C13CCCCC1C(C2)N(CC1CCC1)CC3` (stereo not given), for which the EC50 is 23 nM in assay [1] and 39 nM at Mu-type opioid receptor [2]. In addition, the outcome at Mu-type opioid receptor [10] was inactive. Also, on Mu-type opioid receptor [10], the Imax came out at 33%. The values for the Emax (on Mu-type opioid receptor [2]; in assay [4]) were 32% and 61%, respectively. For the same molecule, the values for the inhibition constant (Ki) (in [3]; in [5]; on Mu-type opioid receptor [7]) were 4.3 nM, 27 nM and 3.7 nM, respectively. The values for the Ratio Ki in [6] and in assay [8] were 6 and 0.9, respectively.
With `Oc1ccc2c(c1)[C@@]13CCCC[C@H]1[C@@H](C2)N(CC1CC1)CC3` [CYCLORPHAN], the affinity in assay [9] corresponds to a Ki of 1.9 nM.
As to `CCNC(=O)Oc1ccc2c(c1)C13CCCCC1C(C2)N(CC1CC1)CC3` (single isomer, unassigned; (-)), the EC50 in assay [1] turned out to be 1.2 nM; at Mu-type opioid receptor [2], 2.4 nM. For the same molecule, the IC50 on Mu-type opioid receptor [10] was 10 nM. At Mu-type opioid receptor [10], the Imax stood at 68%. Besides, the Emax came to 40% on Mu-type opioid receptor [2] and 140% in [4]. Moreover, the results for the Ki (in assay [3]; in assay [5]; at Mu-type opioid receptor [7]) were 0.14 nM, 2.8 nM and 0.29 nM, respectively. The Ratio Ki in assay [6] was 20; in assay [8], 2.
`O=C(NCc1ccccc1)Oc1ccc2c(c1)C13CCCCC1C(C2)N(CC1CC1)CC3` (single isomer, unassigned; (-)): the results for the EC50 (in [1]; at Mu-type opioid receptor [2]) were 1.1 nM and 2.2 nM, respectively. Moreover, the concentration for half-maximal inhibition (IC50) at Mu-type opioid receptor [10] amounted to 16 nM. Also, the Imax at Mu-type opioid receptor [10] was 71%. The values for the Emax (at Mu-type opioid receptor [2]; in assay [4]) were 39% and 130%, respectively. Moreover, the inhibition constant Ki was determined as 0.14 nM in [3], 2.7 nM in assay [5] and 0.3 nM at Mu-type opioid receptor [7]. The Ratio Ki in assay [6] is 20; in assay [8], 2.
Consider `O=C(NCc1ccccc1)Oc1ccc2c(c1)C13CCCCC1C(C2)N(CC1CCC1)CC3` (single isomer, unassigned; (-)), for which the results for the EC50 (in [1]; at Mu-type opioid receptor [2]) were 4.7 nM and 7.1 nM, respectively. The IC50 at Mu-type opioid receptor [10] came out at 260 nM. Besides, the Imax at Mu-type opioid receptor [10] came to 50%. For the same molecule, the maximal response (Emax) amounted to 54% on Mu-type opioid receptor [2] and 110% in [4]. For the same molecule, the results for the Ki (in [3]; in assay [5]; on Mu-type opioid receptor [7]) were 0.3 nM, 15 nM and 0.7 nM, respectively. Moreover, the Ratio Ki in assay [6] worked out at 50; in assay [8] it was 0.4.
